The values that follow come from ChEMBL document CHEMBL1148410, “Antitumor agents. 3. Design, synthesis, and biological evaluation of new pyridoisoquinolindione and dihydrothienoquinolindione derivatives with potent cytotoxic activity” (J Med Chem, 2004).

For one experiment, the system named is CCRF-SB. Kind of experiment: Concentration required to reduce proliferation of human acute B-lymphoblastic (CCRF-SB) cell line by 50% as determined by the MTT method. Type of experiment: functional, cell-based. The method in brief:
(§1)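 Leukemia/lymphoma cells grown in RPMI 1640 with 10% FCS, 37 °C, humidified 5% CO2. Compounds were dissolved in DMSO (200 μM initial) and serially diluted in medium. Exponentially growing cells were resuspended at 1×10^5 cells/mL with the drug dilutions. Viability was read by MTT after 96 h at 37 °C. Growth was taken as % of untreated controls, and IC50 came from linear regression. Values are the mean of three independent determinations.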

For a further experiment, the system named is CCRF-CEM. Kind of experiment: Concentration required to reduce proliferation of CD4+ human acuteT-lymphoblastic leukemia (CCRF-CEM) cell line by 50% as determined by the MTT method. Type of experiment: functional, cell-based. The gist of the method:
as §1

Another experiment relates to DU-145. Kind of experiment: Concentration required to reduce proliferation of human prostate carcinoma (DU-145) cell line by 50% as determined by the MTT method. The class given is functional, cell-based. The gist of the method: (§2)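 Solid-tumour-derived cells (and fibroblasts) were seeded in exponential growth at 5×10^4 cells/mL and allowed to adhere for 16 h before serial drug dilutions were added (DMSO stock 200 μM, diluted in medium). MTT viability was read 4 days later. Untreated controls went through at least three rounds of multiplication. IC50 came from linear regression of % growth versus untreated control, mean of three independent determinations.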
(In general: Tetrazolium dyes change colour on reduction, which living cells bring about.)

The next experiment concerns HepG2. Kind of experiment: Concentration required to reduce proliferation of human hepatocellular carcinoma (HepG-2) cell line by 50% as determined by the MTT method. Type of experiment: functional, cell-based. The gist of the method: as §2
The test system of experiment [1] is KB. Kind of experiment: Concentration required to reduce proliferation of KB subclones passaged in the presence of doxorubicin 0.09 uM (KBMDR) cell line by 50% as determined by the MTT method. The class given is functional, cell-based. Conditions: Homo sapiens. The method in brief: (§3)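 Adherent cultures were seeded at 5×10^4 cells/mL, attached for 16 h, then exposed to serial drug dilutions. MTT viability was read after 4 days, with controls completing at least three doublings. IC50 came from linear regression, mean ±SD of three independent determinations.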

The subject of experiment [2] is KB. In words: Concentration required to reduce proliferation of KB human nasopharyngeal carcinoma (KBWT) cell line by 50% as determined by the MTT method. Type of experiment: functional, cell-based. The method in brief: as §3
Experiment [3] relates to KB. Kind of experiment: Concentration required to reduce proliferation of KB subclones passaged in the presence of etoposide 7 uM (KB7D) cell line by 50% as determined by the MTT method. Conditions: Homo sapiens. Type of experiment: functional, cell-based. The method in brief: as §3
In the next experiment the test system is MCF7. In words: Concentration required to reduce proliferation of human breast adenocarcinoma (MCF-7) cell line by 50% as determined by the MTT method. The class given is functional, cell-based. The method in brief: as §2
The test system of a further experiment is MT4. Kind of experiment: Concentration required to reduce proliferation of CD4+ human acute T-lymphoblastic leukemia (MT-4) cell line by 50% as determined by the MTT method. The class given is functional, cell-based. The gist of the method: as §1
In another experiment the test system is WIL2-NS. Kind of experiment: Concentration required to reduce proliferation of human splenic B-lymphoblastoid (Wil2-NS) cell line by 50% as determined by the MTT method. Type of experiment: functional, cell-based. The method in brief:
as §1

Another experiment deals with SK-MEL-28. In words: Concentration required to reduce proliferation of human melanoma (SKMEL-28) cell line by 50% as determined by the MTT method. Type of experiment: functional, cell-based. The gist of the method:
as §2

For a further experiment, the system named is SK-MES-1. Kind of experiment: Concentration required to reduce proliferation of human lung squamous carcinoma (SKMES-1) cell line by 50% as determined by the MTT method. Type of experiment: functional, cell-based. The method in brief:
as §2

Experiment [4] concerns KB. In words: Concentration required to reduce proliferation of KB subclones passaged in the presence of vincristine 0.02 uM (KBV20C) cell line by 50% as determined by the MTT method. The following applies: Homo sapiens.

For orientation: IC50 means the concentration needed to halve the response being measured.

`CCOC(=O)C1=CC2C(=O)c3ncccc3C(=O)C2C(c2ccc([N+](=O)[O-])cc2)=N1` (stereo not drawn): the IC50 was found to be 2 nM in the experiment with CCRF-SB; 50 nM in the experiment with CCRF-CEM; 10 nM in the experiment with DU-145; 70 nM with HepG2; 300 nM with KB [1]; 80 nM with KB [2]. In addition, the IC50 in the experiment with KB [3] turned out to be 400 nM; in the experiment on MCF7, 80 nM; with MT4 it was 1 nM; with WIL2-NS, 1 nM; in the experiment with SK-MEL-28, 1 nM; in the experiment with SK-MES-1, 10 nM. Besides, the concentration for half-maximal inhibition (IC50) in the experiment with KB [4] was 200 nM.
